These results are taken from article PMC8453771 (Journal of Clinical Pharmacology, 2021).

Data set [1] is classed as in vivo, human. In short, it runs like this:
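Pooled noncompartmental data from 17 phase 1 studies in healthy subjects, fasted or light meal, no co-administered drugs; solution, suspension or tablet, 0.5–300 mg. Single dose: AUCinf; multiple dose: steady-state AUCtau (tau 24 h), day-1 Cmax.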

For data set [2], the system named is UGT1A9. The experiment in a line: UGT1A9 genotype analysis of ertugliflozin AUC pooled from phase 1 studies. The format is in vivo, human. The settings on record: for Predicted mean (90% CI) ertugliflozin AUC: Wild type, fasted. In short, it runs like this:
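AUC pooled from 20 phase 1 studies of fasted oral tablets in genotyped healthy subjects. Linear AUC-versus-dose model as for dose proportionality. Three UGT1A9 variants (*1b homozygous/heterozygous, -2152 heterozygous, *3 heterozygous) entered together as categorical covariates on slope, giving fold change versus wild type for all alleles.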

The conditions of data set [3]: cited from earlier work.
The subject of data set [4] is UGT1A9. The settings on record: in vitro; cited from earlier work.
For the next data set, the system named is UGT2B7 and UGT2B4. The settings on record: in vitro; cited from earlier work.
For data set [5] the following is noted: coadministration of rifampin; cited from earlier work.
For data set [6] the following is noted: coadministration of mefenamic acid; PBPK modeling; cited from earlier work.
The conditions of data set [7]: primary metabolites in plasma; cited from earlier work.
Setting [8] is: 5-mg tablet, fasted state, full model bootstrap.

Like-named read-outs stand apart in the source and are kept apart here.

With `CCOc1ccc(Cc2cc([C@]34OC[C@](CO)(O3)[C@@H](O)[C@H](O)[C@H]4O)ccc2Cl)cc1` [ertugliflozin], in data set [1] (setting [8]), the “predicted mean AUC” value is 437 ng·h/mL and the “predicted mean Cmax” value is 88.7 ng/mL. The “predicted mean AUC” value in data set [1] (15-mg tablet, fasted state, full model bootstrap) is reported as 1380 ng·h/mL. In data set [1] (administered as a solution), the “AUC higher versus the tablet form” value is recorded as 16% and the “Cmax lower versus the tablet form” value was found to be 18%. Moreover, in data set [1] (administered with a light meal), the “AUC lower relative to fasting administration” value is listed as 10% and the “Cmax lower relative to fasting administration” value is 46%. For the same compound, the “AUC intercept, Estimate (RSE, %)” value in data set [1] (base model) is “–26.5 (28.8) ng·h/mL”. Also, in data set [1] (base model, AUC as linear function of dose), the “AUC slope, Estimate (RSE, %)” value was 93.2 (1.50) ng·h/mL/mg. Also, in data set [1] (base model, Cmax as linear function of dose), the “Cmax slope, Estimate (RSE, %)” value is recorded as 16.2 (2.20) ng/mL/mg. Further, in data set [1] (dose range 0.5 to 300 mg, healthy subjects), the “relationship of AUC and Cmax to dose” value is given as “dose‐proportional”. For the same compound, in data set [1] (full model), the “AUC intercept, Estimate (RSE, %)” value was “–33.7 (33.2) ng·h/mL”; the “Solution covariate: fold change in AUC slope vs tablet, Estimate (RSE, %)” value is reported as 1.16 (6.35); the “Solution covariate: fold change in Cmax slope vs tablet, Estimate (RSE, %)” value is 0.821 (7.08); the “Suspension covariate: fold change in AUC slope vs tablet, Estimate (RSE, %)” value was 1.04 (3.44). For the same compound, in data set [1] (full model), the “Suspension covariate: fold change in Cmax slope vs tablet, Estimate (RSE, %)” value is given as 0.897 (4.77) and the “effect of suspension formulation on AUC or Cmax relative to tablet” value is recorded as “did not have a significant effect”. Further, in data set [1] (full model, tablet, fasted), the “AUC slope, Estimate (RSE, %)” value is recorded as 94.1 (1.76) ng·h/mL/mg and the “Cmax slope, Estimate (RSE, %)” value is 17.7 (1.92) ng/mL/mg. In the data set with UGT1A9 [2] (UGT1A9-2152 heterozygous and UGT1A9*1b heterozygous variants combined), the “decrease in AUC compared with wild-type UGT1A9” value is 7.3%. Further, the “combined effect on AUC (fold vs wild type)” value in the data set on UGT1A9 [2] (UGT1A9-2152 heterozygous and UGT1A9*1b heterozygous variants, 0.988 × 0.938) is 0.927. Also, the “Predicted mean (90% CI) ertugliflozin AUC” value in the data set with UGT1A9 [2] (5 mg tablet) was 436 ng·h/mL. The “Predicted mean (90% CI) ertugliflozin AUC” value in the data set with UGT1A9 [2] (15 mg tablet) is given as 1410 ng·h/mL. Also, in the data set on UGT1A9 [2] (base model), the “AUC intercept, Estimate (RSE, %)” value is listed as “–63.9 (16.3) ng·h/mL” and the “AUC slope, Estimate (RSE, %)” value is listed as 96.7 (1.89) ng·h/mL/mg. The “AUC intercept, Estimate (RSE, %)” value in the data set on UGT1A9 [2] (full model) was “–50.1 (22.8) ng·h/mL”. In the data set with UGT1A9 [2] (full model, 95%CI included 1), the “effect of UGT1A9-2152 heterozygous variant on AUC” value is given as “did not have a significant effect”. Further, the “AUC slope, Estimate (RSE, %)” value with UGT1A9 [2] (full model, UGT1A9 wild-type subjects) is 97.1 (3.25) ng·h/mL/mg. In addition, the “clinical relevance of UGT1A9 genotype effect on ertugliflozin exposure” value in the data set on UGT1A9 [2] (healthy subjects) is on record as “did not have any clinically meaningful effects”. Also, the “effect of high-fat meal on ertugliflozin AUC” value in data set [3] (15-mg commercial tablet) is listed as “no meaningful effect”. In data set [3], the “effect on ertugliflozin exposure of administration with food” value is “No clinically meaningful effect” and the “share of ertugliflozin biotransformation accounted for by glucuronidation” value is listed as around 90%. For the same compound, the “administered dose recovered in urine and feces as unchanged ertugliflozin” value in data set [3] (mass-balance study in humans) is listed as around 35%. For the same compound, in data set [3] (multiple doses, fed), the “median time to maximum plasma concentrations (Tmax)” value is 2.0 h. For the same compound, the “median time to maximum plasma concentrations (Tmax)” value in data set [3] (single doses, fasted) was 1.0 h. In addition, the “share of glucuronide metabolite formation catalyzed by UGT1A9” value in the data set on UGT1A9 [4] is recorded as 81%. Besides, the “share of ertugliflozin glucuronidation by UGT2B7 and UGT2B4” value with UGT2B7 and UGT2B4 is 19%. In addition, the “reduction in ertugliflozin AUC” value in data set [5] was around 39%. Moreover, in data set [6], the “increase in ertugliflozin AUC” value is on record as around 1.5 fold.
For the compound `CCOc1ccc(Cc2cc([C@]34OC[C@](CO)(O3)[C@@H](O)[C@H](O[C@@H]3O[C@H](C(=O)O)[C@@H](O)[C@H](O)[C@H]3O)[C@H]4O)ccc2Cl)cc1` [ertugliflozin‐3‐O‐β‐glucuronide], in data set [7], the “pharmacological activity of metabolite” value is “pharmacologically inactive”.
Consider ertugliflozin‐2‐O‐β‐glucuronide, for which the “pharmacological activity of metabolite” value in data set [7] was “pharmacologically inactive”.
